{"source": "ChEMBL document CHEMBL1137001", "about": "“Synthesis and evaluation of 9-O-substituted berberine derivatives containing aza-aromatic terminal group as highly selective telomeric G-quadruplex stabilizing ligands” (Bioorg Med Chem Lett, 2009)", "key": {"[1]": {"tested_on": "Nucleic Acid", "experiment": "Binding affinity to human telomeric G-quadruplex F21T DNA assessed as change in melting temperature at 2.0 uM by FRET assay", "type": "nucleic-acid assay"}, "[2]": {"tested_on": "Nucleic Acid", "experiment": "Inhibition of G-quadruplex HTG21 oligomer hybridization by PCR stop assay", "type": "nucleic-acid assay", "outline": "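HTG21 was amplified by PCR in the presence of compound, and products were separated on gel. IC50 is the concentration that inhibits amplification by 50%.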"}, "[3]": {"tested_on": "Nucleic Acid", "experiment": "Binding affinity to hairpin duplex F10T DNA assessed as change in melting temperature at 2.0 uM by FRET assay"}, "[4]": {"experiment": "Inhibition of telomerase from human MCF7 cellular extract by cell free TRAP assay", "outline": "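TRAP assay. Compounds at various concentrations were added to a telomerase reaction mixture containing extract from cracked MCF-7 breast carcinoma cells, and IC50 values were derived.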"}, "[5]": {"tested_on": "Nucleic Acid", "experiment": "Induction of G-quadruplex structure formation in HTG21 oligomer assessed as formation of antiparallel quadruplex structure by CD spectroscopy", "type": "nucleic-acid assay"}}, "note": "Calls of active or inactive are those of the source. The calls are words filed in the database; no cut-off is given here."}
{"smiles": "COc1ccc2cc3[n+](cc2c1OCCCn1ccc(N)nc1=O)CCc1cc2c(cc1-3)OCO2", "values": [{"measurement": "ΔTm", "setting": "[1]", "result": 13, "unit": "°C"}, {"measurement": "IC50", "setting": "[2]", "result": 14, "unit": "µM"}, {"measurement": "ΔTm", "setting": "[3]", "result": 0, "unit": "°C"}, {"measurement": "IC50", "setting": "[4]", "result": 22, "unit": "µM"}]}
{"smiles": "COc1ccc2cc3[n+](cc2c1OCCC[n+]1cccc2ccccc21)CCc1cc2c(cc1-3)OCO2", "values": [{"measurement": "ΔTm", "setting": "[1]", "result": 20, "unit": "°C"}, {"measurement": "IC50", "setting": "[2]", "result": 8, "unit": "µM"}, {"measurement": "ΔTm", "setting": "[3]", "result": 0, "unit": "°C"}, {"measurement": "IC50", "setting": "[4]", "result": 15, "unit": "µM"}]}
{"smiles": "COc1ccc2cc3[n+](cc2c1OCCC[n+]1ccccc1)CCc1cc2c(cc1-3)OCO2", "values": [{"measurement": "ΔTm", "setting": "[1]", "result": 18, "unit": "°C"}, {"measurement": "IC50", "setting": "[2]", "result": 8, "unit": "µM"}, {"measurement": "ΔTm", "setting": "[3]", "result": 0.5, "unit": "°C"}, {"measurement": "IC50", "setting": "[4]", "result": 17, "unit": "µM"}]}
{"smiles": "COc1ccc2cc3[n+](cc2c1OC)CCc1cc2c(cc1-3)OCO2", "values": [{"measurement": "ΔTm", "setting": "[1]", "result": 4, "unit": "°C"}, {"measurement": "ΔTm", "setting": "[3]", "result": 1, "unit": "°C"}]}
{"smiles": "COc1ccc2cc3[n+](cc2c1OCCCCCC[n+]1ccccc1)CCc1cc2c(cc1-3)OCO2", "values": [{"measurement": "ΔTm", "setting": "[1]", "result": 20, "unit": "°C"}, {"measurement": "IC50", "setting": "[2]", "result": 4, "unit": "µM"}, {"measurement": "ΔTm", "setting": "[3]", "result": 0, "unit": "°C"}, {"measurement": "IC50", "setting": "[4]", "result": 15, "unit": "µM"}]}
{"smiles": "COc1ccc2cc3[n+](cc2c1OCCCn1cc[n+](C)c1)CCc1cc2c(cc1-3)OCO2", "values": [{"measurement": "ΔTm", "setting": "[1]", "result": 17, "unit": "°C"}, {"measurement": "IC50", "setting": "[2]", "result": 8, "unit": "µM"}, {"measurement": "ΔTm", "setting": "[3]", "result": 0, "unit": "°C"}, {"measurement": "IC50", "setting": "[4]", "result": 16, "unit": "µM"}]}
{"smiles": "COc1ccc2cc3[n+](cc2c1OCCC[n+]1cccc(C)c1)CCc1cc2c(cc1-3)OCO2", "values": [{"measurement": "ΔTm", "setting": "[1]", "result": 21, "unit": "°C"}, {"measurement": "IC50", "setting": "[2]", "result": 6, "unit": "µM"}, {"measurement": "ΔTm", "setting": "[3]", "result": 0.5, "unit": "°C"}, {"measurement": "IC50", "setting": "[4]", "result": 14, "unit": "µM"}]}
{"smiles": "COc1ccc2cc3[n+](cc2c1OCCC[n+]1cccc(F)c1)CCc1cc2c(cc1-3)OCO2", "values": [{"measurement": "ΔTm", "setting": "[1]", "result": 20, "unit": "°C"}, {"measurement": "IC50", "setting": "[2]", "result": 6, "unit": "µM"}, {"measurement": "ΔTm", "setting": "[3]", "result": 0, "unit": "°C"}, {"measurement": "IC50", "setting": "[4]", "result": 16, "unit": "µM"}]}
{"smiles": "COc1ccc2cc3[n+](cc2c1OCCCN1CCCCC1)CCc1cc2c(cc1-3)OCO2", "values": [{"measurement": "IC50", "setting": "[2]", "result": 7, "unit": "µM"}, {"measurement": "IC50", "setting": "[4]", "result": 16, "unit": "µM"}]}
{"smiles": "COc1ccc2cc3[n+](cc2c1OCCC[n+]1ccc(N(C)C)cc1)CCc1cc2c(cc1-3)OCO2", "values": [{"measurement": "ΔTm", "setting": "[1]", "result": 25, "unit": "°C"}, {"measurement": "IC50", "setting": "[2]", "result": 4, "unit": "µM"}, {"measurement": "Activity", "setting": "[5]", "result": "Active"}, {"measurement": "ΔTm", "setting": "[3]", "result": 0, "unit": "°C"}, {"measurement": "IC50", "setting": "[4]", "result": 14, "unit": "µM"}]}
{"smiles": "COc1ccc2cc3[n+](cc2c1OCCCCC[n+]1ccccc1)CCc1cc2c(cc1-3)OCO2", "values": [{"measurement": "ΔTm", "setting": "[1]", "result": 21, "unit": "°C"}, {"measurement": "IC50", "setting": "[2]", "result": 7, "unit": "µM"}, {"measurement": "ΔTm", "setting": "[3]", "result": 0.5, "unit": "°C"}, {"measurement": "IC50", "setting": "[4]", "result": 15, "unit": "µM"}]}
{"smiles": "COc1ccc2cc3[n+](cc2c1OCCCOc1ccncc1)CCc1cc2c(cc1-3)OCO2", "values": [{"measurement": "ΔTm", "setting": "[1]", "result": 10, "unit": "°C"}, {"measurement": "IC50", "setting": "[2]", "result": 12, "unit": "µM"}, {"measurement": "ΔTm", "setting": "[3]", "result": 0, "unit": "°C"}, {"measurement": "IC50", "setting": "[4]", "result": 28, "unit": "µM"}]}
